Measurements reported in ChEMBL document CHEMBL2157924, “Cyclobutane derivatives as novel nonpeptidic small molecule agonists of glucagon-like peptide-1 receptor” (J Med Chem, 2012).

Assays:
[1] = biological target: T1, Glucagon-like peptide 1 receptor (Rattus norvegicus, UniProt P32301); assay: Inhibition of [125I]GLP1 (7-36) amide binding to rat GLP1R expressed in HEK293 cells; assay type: cell-based
T1 sequence (P32301 whole entry): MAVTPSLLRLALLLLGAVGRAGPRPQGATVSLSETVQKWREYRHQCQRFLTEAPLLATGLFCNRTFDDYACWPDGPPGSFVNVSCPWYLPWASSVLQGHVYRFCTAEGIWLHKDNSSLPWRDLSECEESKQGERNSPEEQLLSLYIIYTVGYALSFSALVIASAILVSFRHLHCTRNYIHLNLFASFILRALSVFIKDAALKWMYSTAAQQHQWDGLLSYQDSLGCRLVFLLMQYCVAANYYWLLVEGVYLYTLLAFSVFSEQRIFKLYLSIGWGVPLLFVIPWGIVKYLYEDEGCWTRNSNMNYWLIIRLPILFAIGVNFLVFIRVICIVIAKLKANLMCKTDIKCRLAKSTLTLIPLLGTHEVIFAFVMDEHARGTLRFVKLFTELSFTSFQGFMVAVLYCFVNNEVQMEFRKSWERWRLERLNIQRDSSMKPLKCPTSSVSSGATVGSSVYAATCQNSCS
Procedure, shortened: (§1)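 Membranes (17 μg protein) from HEK293 cells stably expressing rat GLP-1R were preincubated 5 h at 4 °C with FlashBlue beads (150 μg). Then 40 pM [125I]GLP-1(7−36) amide or [125I]Exendin(9−39) was added with aprotinin 2 μg/mL, leupeptin 100 μM and test compound at varied concentrations. Incubated overnight at 4 °C, then bound radioactivity counted. Mean ± SEM of two independent experiments.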

[2] = biological target: T2, Glucagon-like peptide 1 receptor (Rattus norvegicus) (UniProt P32301); assay: Inhibition of [125I]GLP1 (7-36) amide binding to rat GLP1R expressed in HEK293 cells relative to untreated control; assay type: cell-based; design: concentration or dose not given beside the values; settings: concentration not given here; procedure, shortened: as §1
T2 sequence (whole entry): T1 sequence (P32301 whole entry)

[3] = biological target: T1, Glucagon-like peptide 1 receptor; assay: Agonist activity at rat GLP1R expressed in HEK293 cells assessed as stimulation of cAMP levels incubated for 6 hrs by multiple response element/cAMP response element (MRE/CRE)-driven reporter gene assay; assay type: functional, cell-based
Procedure, shortened: (§2)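 Stable HEK293 line co-expressing rat GLP-1R (pCMV-Tag2B) and a luciferase reporter with 3× MRE plus 1× CRE, seeded at 40000 cells/well and cultured overnight. Compounds in DMSO or GLP-1(7−37) were added for 6 h, then cells were lysed and luciferase read (Steady-Glo). The 10 nM GLP-1 maximum was taken as 100%. Mean ± SEM of two independent experiments; some values come from a single run.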

[4] = biological target: T2, Glucagon-like peptide 1 receptor (Rattus norvegicus); assay: Inhibition of [125I]Exendin (9-39) binding to rat GLP1R expressed in HEK293 cells; assay type: cell-based; design: concentration or dose not given beside the values; settings: concentration not given here; procedure, shortened: as §1
[5] = biological target: T2, Glucagon-like peptide 1 receptor (Rattus norvegicus); assay: Agonist activity at rat GLP1R expressed in HEK293 cells assessed as stimulation of cAMP levels incubated for 6 hrs by multiple response element/cAMP response element (MRE/CRE)-driven reporter gene assay relative to 10 nM GLP1; assay type: functional, cell-based; procedure, shortened: as §2

IC50 [1] | inhibition [2] | EC50 [3] | inhibition [4] | Efficacy [5] | Structure (SMILES)
4.3 µM | 43.8% | 4.5 µM | 37.9% | 33.7% | CCOC(=O)CNC(=O)Nc1ccc(C(=O)N[C@]2(C(=O)O)[C@H](c3ccc(OC(=O)c4cccs4)c(OC)c3)[C@@](NC(=O)c3ccc(NC(=O)NCC(=O)OCC)cc3)(C(=O)O)[C@@H]2c2ccc(OC(=O)c3cccs3)c(OC)c2)cc1
0.5 µM | 47.6% | 1.11 µM | 33.4% | 60.8% | COc1cc([C@H]2[C@](NC(=O)c3ccc(NC(=O)C(C)(C)C)cc3)(C(=O)O)[C@@H](c3ccc(OC(=O)c4cccs4)c(OC)c3)[C@]2(NC(=O)c2ccc(NC(=O)C(C)(C)C)cc2)C(=O)O)ccc1OC(=O)c1cccs1
0.3 µM | 39.3% | 0.657 µM | 37.9% | 35.9% | COc1cc([C@H]2[C@](NC(=O)c3ccc(NC(=O)C4CCCC4)cc3)(C(=O)O)[C@@H](c3ccc(OC(=O)c4cccs4)c(OC)c3)[C@@]2(NC(=O)c2ccc(NC(=O)C3CCCC3)cc2)C(=O)O)ccc1OC(=O)c1cccs1
> 20 µM | < 15% | > 20 µM | < 15% | < 15% | COc1cc([C@H]2[C@](NC(=O)c3ccc(NC(=O)OC(C)(C)C)cc3)(C(=O)O)[C@@H](c3ccc(OCc4ccc(F)cc4)c(OC)c3)[C@]2(NC(=O)c2ccc(NC(=O)OC(C)(C)C)cc2)C(=O)O)ccc1OCc1ccc(F)cc1
17.5 µM | 40.1% | 19.1 µM | 29.4% | 67% | COc1cc([C@H]2[C@](NC(=O)c3ccc(NC(=O)OC(C)(C)C)cc3)(C(=O)O)[C@@H](c3ccc(OC(=O)c4ccc(C)s4)c(OC)c3)[C@]2(NC(=O)c2ccc(NC(=O)OC(C)(C)C)cc2)C(=O)O)ccc1OC(=O)c1ccc(C)s1
2.7 µM | 86% | 2.5 µM | 68.3% | 91% | CCC(=O)Oc1ccc([C@H]2[C@](NC(=O)c3ccc(NC(=O)OC(C)(C)C)cc3)(C(=O)O)[C@@H](c3ccc(OC(=O)CC)c(OC)c3)[C@]2(NC(=O)c2ccc(NC(=O)OC(C)(C)C)cc2)C(=O)O)cc1OC
7.5 µM | 47.2% | 1.38 µM | 34.8% | 65% | COc1cc([C@H]2[C@](NC(=O)c3ccc(NC(=O)OC(C)(C)C)cc3)(C(=O)O)[C@@H](c3ccc(OC(=O)C(C)C)c(OC)c3)[C@]2(NC(=O)c2ccc(NC(=O)OC(C)(C)C)cc2)C(=O)O)ccc1OC(=O)C(C)C
> 20 µM | < 15% | > 20 µM | < 15% | < 15% | COc1cc([C@H]2[C@](NC(=O)c3ccc(NC(=O)OC(C)(C)C)cc3)(C(=O)OC)[C@@H](c3ccc(OC(=O)c4cccs4)c(OC)c3)[C@]2(NC(=O)c2ccc(NC(=O)OC(C)(C)C)cc2)C(=O)OC)ccc1OC(=O)c1cccs1
> 20 µM | < 15% | > 20 µM | < 15% | < 15% | CC(C)(C)OC(=O)Nc1ccc(C(=O)N[C@]2(C(=O)O)[C@H](c3ccccc3)[C@@](NC(=O)c3ccc(NC(=O)OC(C)(C)C)cc3)(C(=O)O)[C@@H]2c2ccccc2)cc1
> 20 µM | < 15% | > 20 µM | < 15% | < 15% | CCCOc1ccc([C@H]2[C@](NC(=O)c3ccc(NC(=O)OC(C)(C)C)cc3)(C(=O)O)[C@@H](c3ccc(OCCC)cc3)[C@]2(NC(=O)c2ccc(NC(=O)OC(C)(C)C)cc2)C(=O)O)cc1
1.4 µM | 72.7% | 9.12 µM | 70.1% | 68% | CNC(=S)Nc1ccc(C(=O)N[C@]2(C(=O)O)[C@H](c3ccc(OC(=O)c4cccs4)c(OC)c3)[C@@](NC(=O)c3ccc(NC(=S)NC)cc3)(C(=O)O)[C@@H]2c2ccc(OC(=O)c3cccs3)c(OC)c2)cc1
9.6 µM | 47.9% | 15.8 µM | 36.8% | 50.7% | COc1cc([C@H]2[C@](NC(=O)c3ccc(NC(=O)C(C)C)cc3)(C(=O)O)[C@@H](c3ccc(OC(=O)C4CCC4)c(OC)c3)[C@]2(NC(=O)c2ccc(NC(=O)C(C)C)cc2)C(=O)O)ccc1OC(=O)C1CCC1
> 20 µM | < 15% | > 20 µM | < 15% | < 15% | COc1cc([C@H]2C[C@]2(NC(=O)c2ccc(NC(=O)OC(C)(C)C)cc2)C(=O)O)ccc1OC(=O)c1cccs1
1.2 µM | 86.4% | 0.148 µM | 67.8% | 84.2% | COc1cc([C@H]2[C@](NC(=O)c3ccc(NC(=O)C4CC4)cc3)(C(=O)O)[C@@H](c3ccc(OC(=O)c4cccs4)c(OC)c3)[C@]2(NC(=O)c2ccc(NC(=O)C3CC3)cc2)C(=O)O)ccc1OC(=O)c1cccs1
3.6 µM | 75.8% | 2.15 µM | 63.5% | 86% | COc1cc([C@H]2[C@](NC(=O)c3ccc(NC(=O)OC(C)(C)C)cc3)(C(=O)O)[C@@H](c3ccc(OC(=O)C45CC6CC(CC(C6)C4)C5)c(OC)c3)[C@]2(NC(=O)c2ccc(NC(=O)OC(C)(C)C)cc2)C(=O)O)ccc1OC(=O)C12CC3CC(CC(C3)C1)C2
2.31 µM | 55.4% | 0.118 µM | 30.6% | 61.1% | COc1cc([C@H]2[C@](NC(=O)c3ccc(NC(C)=O)cc3)(C(=O)O)[C@@H](c3ccc(OC(=O)c4cccs4)c(OC)c3)[C@]2(NC(=O)c2ccc(NC(C)=O)cc2)C(=O)O)ccc1OC(=O)c1cccs1
7.5 µM | 65.1% | 3.33 µM | 53.8% | 86% | CCCC(=O)Oc1ccc([C@H]2[C@](NC(=O)c3ccc(NC(=O)OC(C)(C)C)cc3)(C(=O)O)[C@@H](c3ccc(OC(=O)CCC)c(OC)c3)[C@]2(NC(=O)c2ccc(NC(=O)OC(C)(C)C)cc2)C(=O)O)cc1OC
3.6 µM | 64.7% | > 20 µM | 55.9% | < 15% | COc1cc([C@H]2[C@](NC(=O)c3ccc(NC(=O)OC(C)(C)C)cc3)(C(=O)O)[C@@H](c3ccc(OC(=O)c4cccs4)c(OC)c3)[C@@]2(NC(=O)c2ccc(NC(=O)OC(C)(C)C)cc2)C(=O)O)ccc1OC(=O)c1cccs1
3 µM | 57.4% | 2.12 µM | 52.3% | 29.8% | COc1cc([C@H]2[C@](NC(=O)c3ccc(NC(=S)Nc4cccc5ccccc45)cc3)(C(=O)O)[C@@H](c3ccc(OC(=O)c4cccs4)c(OC)c3)[C@]2(NC(=O)c2ccc(NC(=S)Nc3cccc4ccccc34)cc2)C(=O)O)ccc1OC(=O)c1cccs1
1.2 µM | 53.6% | 0.749 µM | 45.6% | 87.5% | COc1cc([C@H]2[C@](NC(=O)c3ccc(NC(=O)C4CCC4)cc3)(C(=O)O)[C@@H](c3ccc(OC(=O)c4cccs4)c(OC)c3)[C@]2(NC(=O)c2ccc(NC(=O)C3CCC3)cc2)C(=O)O)ccc1OC(=O)c1cccs1
> 20 µM | < 15% | > 20 µM | < 15% | < 15% | COc1cc([C@H]2[C@](NC(=O)c3ccc(NC(=O)OC(C)(C)C)cc3)(C(N)=O)[C@@H](c3ccc(OC(=O)c4cccs4)c(OC)c3)[C@]2(NC(=O)c2ccc(NC(=O)OC(C)(C)C)cc2)C(N)=O)ccc1OC(=O)c1cccs1
> 20 µM | < 15% | > 20 µM | < 15% | < 15% | COc1cccc([C@H]2[C@](NC(=O)c3ccc(NC(=O)OC(C)(C)C)cc3)(C(=O)O)[C@@H](c3cccc(OC)c3)[C@]2(NC(=O)c2ccc(NC(=O)OC(C)(C)C)cc2)C(=O)O)c1
> 20 µM | < 15% | > 20 µM | < 15% | < 15% | COc1cc([C@H]2[C@](NC(=O)c3ccc(NC(=O)OC(C)(C)C)cc3)(C(=O)O)[C@@H](c3ccc(OC(=O)C4CCCCC4)c(OC)c3)[C@]2(NC(=O)c2ccc(NC(=O)OC(C)(C)C)cc2)C(=O)O)ccc1OC(=O)C1CCCCC1
8.5 µM | 43.8% | 3.8 µM | 32.9% | 58% | COc1cc([C@H]2[C@](NC(=O)c3ccc(NC(=O)CCl)cc3)(C(=O)O)[C@@H](c3ccc(OC(=O)c4cccs4)c(OC)c3)[C@]2(NC(=O)c2ccc(NC(=O)CCl)cc2)C(=O)O)ccc1OC(=O)c1cccs1
